Data taken from ChEMBL document CHEMBL1158114, “Acetylated flavanone glycosides from the rhizomes of Cyclosorus acuminatus” (2006).
In brackets after ≈: the same amount, converted by molar mass.

Columns and labels:
Type in all cases: functional
Staphylococcus aureus = assay: Antibacterial activity against Staphylococcus aureus ATCC 25923
Outline: (§1)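 Twofold serial dilution method; reference laboratory ATCC strains used as test organisms: S. aureus 25923, E. coli 25922, S. pneumoniae 49619, H. influenzae 49247.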

Escherichia coli = assay: Antibacterial activity against Escherichia coli ATCC 25922; outline: as §1
Streptococcus pneumoniae = assay: Antibacterial activity against Streptococcus pneumoniae ATCC 49619; outline: as §1
Haemophilus influenzae = assay: Antibacterial activity against Haemophilus influenzae ATCC 49247; outline: as §1

Row | SMILES | MIC (Staphylococcus aureus) [µg/mL] | MIC (Escherichia coli) [µg/mL] | MIC (Streptococcus pneumoniae) [µg/mL] | MIC (Haemophilus influenzae) [µg/mL]
1 | C[C@@H]1O[C@@H](Oc2ccc(O)cc2[C@@H]2CC(=O)c3c(O)cc(O)cc3O2)[C@H](O)[C@H](O[C@@H]2O[C@H](CO)[C@@H](O)[C@H](O)[C@H]2O)[C@H]1O | 128 (≈ 215 µM) | 64 (≈ 107 µM) | 32 (≈ 53.6 µM) | 32 (≈ 53.6 µM)
2 | CC(=O)OC[C@H]1O[C@@H](O[C@@H]2[C@@H](O)[C@H](C)O[C@@H](Oc3ccc(O)cc3[C@@H]3CC(=O)c4c(O)cc(O)cc4O3)[C@@H]2OC(C)=O)[C@H](O)[C@@H](O)[C@@H]1O | 128 (≈ 188 µM) | 64 (≈ 94 µM) | 32 (≈ 47 µM) | 32 (≈ 47 µM)
3 | CC[C@H]1OC(=O)[C@H](C)[C@@H](O[C@H]2C[C@@](C)(OC)[C@@H](O)[C@H](C)O2)[C@H](C)[C@@H](O[C@@H]2O[C@H](C)C[C@H](N(C)C)[C@H]2O)[C@](C)(O)C[C@@H](C)C(=O)[C@H](C)[C@@H](O)[C@]1(C)O [ERYTHROMYCIN] | 0.25 (≈ 0.341 µM) | 0.25 (≈ 0.341 µM) | 64 (≈ 87.2 µM) | 64 (≈ 87.2 µM)
4 | CC(=O)OC[C@H]1O[C@@H](O[C@@H]2[C@@H](O)[C@H](C)O[C@@H](Oc3ccc(O)cc3[C@@H]3CC(=O)c4c(O)cc(O)cc4O3)[C@@H]2OC(C)=O)[C@H](OC(C)=O)[C@@H](O)[C@@H]1O | 128 (≈ 177 µM) | 64 (≈ 88.6 µM) | 32 (≈ 44.3 µM) | 32 (≈ 44.3 µM)
5 | CC(=O)O[C@H]1[C@H](Oc2ccc(O)cc2[C@@H]2CC(=O)c3c(O)cc(O)cc3O2)O[C@@H](C)[C@H](O)[C@H]1O[C@@H]1O[C@H](CO)[C@@H](O)[C@H](O)[C@H]1O | 128 (≈ 200 µM) | 64 (≈ 100 µM) | 32 (≈ 50.1 µM) | 32 (≈ 50.1 µM)
6 | CC[C@H]1OC(=O)[C@H](C)[C@@H](O[C@H]2C[C@@](C)(OC)[C@@H](O)[C@H](C)O2)[C@H](C)[C@@H](O[C@@H]2O[C@H](C)C[C@H](N(C)C)[C@H]2O)[C@](C)(O)C[C@@H](C)CN(C)[C@H](C)[C@@H](O)[C@]1(C)O [AZITHROMYCIN] | 0.5 (≈ 0.668 µM) | 0.5 (≈ 0.668 µM) | 4 (≈ 5.34 µM) | 8 (≈ 10.7 µM)

The next lines start with the values.

Row | MIC (Staphylococcus aureus) [µg/mL] | MIC (Escherichia coli) [µg/mL] | MIC (Streptococcus pneumoniae) [µg/mL] | MIC (Haemophilus influenzae) [µg/mL] | SMILES
7 | 128 (≈ 177 µM) | 64 (≈ 88.6 µM) | 32 (≈ 44.3 µM) | 32 (≈ 44.3 µM) | CC(=O)OC[C@H]1O[C@@H](O[C@@H]2[C@@H](O)[C@H](C)O[C@@H](Oc3ccc(O)cc3[C@@H]3CC(=O)c4c(O)cc(O)cc4O3)[C@@H]2OC(C)=O)[C@H](O)[C@@H](O)[C@@H]1OC(C)=O
8 | 128 (≈ 177 µM) | 64 (≈ 88.6 µM) | 32 (≈ 44.3 µM) | 32 (≈ 44.3 µM) | CC(=O)OC[C@H]1O[C@@H](O[C@@H]2[C@@H](O)[C@H](C)O[C@@H](Oc3ccc(O)cc3[C@@H]3CC(=O)c4c(O)cc(O)cc4O3)[C@@H]2OC(C)=O)[C@H](O)[C@@H](OC(C)=O)[C@@H]1O
9 | 128 (≈ 167 µM) | 64 (≈ 83.7 µM) | 32 (≈ 41.8 µM) | 32 (≈ 41.8 µM) | CC(=O)OC[C@H]1O[C@@H](O[C@@H]2[C@@H](O)[C@H](C)O[C@@H](Oc3ccc(O)cc3[C@@H]3CC(=O)c4c(O)cc(O)cc4O3)[C@@H]2OC(C)=O)[C@H](O)[C@@H](OC(C)=O)[C@@H]1OC(C)=O
